Here are results for eleven molecules from ChEMBL document CHEMBL4020824, “Discovery of Potent and Orally Bioavailable Dihydropyrazole GPR40 Agonists” (J Med Chem, 2018).

Active and inactive are the calls of the source. The rule behind the calls is not given here.

Series [1] addresses T1, Free fatty acid receptor 1 (Homo sapiens, UniProt O14842). Briefly: Agonist activity at human GPR40 expressed in CHOA12 cells assessed as induction of Ca2+ mobilization by FLIPR assay. The class given is functional, cell-based.
Series [2] has as its target T1, Free fatty acid receptor 1. Briefly: Agonist activity at human GPR40 expressed in CHOA12 cells assessed as induction of Ca2+ mobilization at 8.3 uM by FLIPR assay relative to compound 2. The class given is functional, cell-based. On the technique in general: A change in cytosolic calcium serves as a functional read-out for many receptors and channels.
Series [3] is described as follows: Half life in CD1 mouse at 1 mg/kg, iv administered as bolus dose or 1 mg/kg, po administered as single dose measured up to 24 hrs post dose by LC-MS/MS analysis. The class given is ADME, organism-based. Conditions: in vivo.
A short description of series [4]: Volume of distribution at steady state in cynomolgus monkey at 0.5 mg/kg, iv administered as single dose measured up to 24 hrs post dose by LC-MS/MS analysis. The settings on record: in vivo, read-out: Vdss. The class given is ADME, organism-based, Macaca fascicularis.
The nature of series [5]: Half life in rat liver microsomes at 1 to 3 uM incubated for 20 mins in presence NADPH measured up to 90 mins by LC/MS/MS analysis. In kind it is ADME, microsome. Conditions: liver microsomes.
Series [6] is described as follows: Half life in human liver microsomes at 1 to 3 uM incubated for 20 mins in presence NADPH measured up to 90 mins by LC/MS/MS analysis. In kind it is ADME, microsome. Conditions: liver microsomes. Background: Liver microsomes are a subcellular fraction often used to study metabolism.
Series [7] in a line: Clearance in Sprague-Dawley rat at 1 mg/kg, iv administered as single dose measured up to 24 hrs post dose by LC-MS/MS analysis. In kind it is ADME, organism-based. The settings on record: in vivo.
Series [8] is described as follows: Clearance in Beagle dog at 0.5 mg/kg, iv administered as single dose measured up to 24 hrs post dose by LC-MS/MS analysis. The class given is ADME, organism-based, Canis lupus familiaris. The settings on record: in vivo.
The nature of series [9]: Oral bioavailability in Sprague-Dawley rat at 3 mg/kg administered via gavage as single dose measured up to 24 hrs post dose by LC-MS/MS analysis. In kind it is ADME, organism-based. Conditions: in vivo.
The nature of series [10]: Volume of distribution at steady state in CD1 mouse at 1 mg/kg, iv via bolus dose or 1 mg/kg, po administered as single dose measured up to 24 hrs post dose by LC-MS/MS analysis. The settings on record: in vivo, read-out: Vdss. The class given is ADME, organism-based.
Series [11] in a line: Volume of distribution at steady state in Sprague-Dawley rat at 1 mg/kg, iv administered as single dose measured up to 24 hrs post dose by LC-MS/MS analysis. Conditions: in vivo, read-out: Vdss. In kind it is ADME, organism-based.
Series [12] is described as follows: Stability in rat liver microsomes assessed as parent compound remaining at 1 to 3 uM incubated for 20 mins in presence NADPH measured up to 90 mins by LC/MS/MS analysis. In kind it is ADME, microsome. Conditions: liver microsomes, read-out: Stability. Put shortly: (§1)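 Human or rat liver microsomal incubations. The read-outs were % parent remaining, % D-ring dealkylation metabolites, % GSH adducts, and half-life (min). The metabolites followed were CYP450-mediated oxidative de-alkylation products (phenols) and GSH conjugates.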

Series [13] is described as follows: Clearance in cynomolgus monkey at 0.5 mg/kg, iv administered as single dose measured up to 24 hrs post dose by LC-MS/MS analysis. In kind it is ADME, organism-based, Macaca fascicularis. The settings on record: in vivo.
Series [14] in a line: Cmax in Sprague-Dawley rat at 3 mg/kg, po administered as single dose measured up to 24 hrs post dose by LC-MS/MS analysis. In kind it is ADME, organism-based. The settings on record: in vivo. On the set-up: dose 3 mg/kg, route oral.
Series [15] is described as follows: Half life in Beagle dog at 0.5 mg/kg, iv administered as single dose measured up to 24 hrs post dose by LC-MS/MS analysis. The class given is ADME, organism-based, Canis lupus familiaris. Conditions: in vivo.
A short description of series [16]: Volume of distribution at steady state in Beagle dog at 0.5 mg/kg, iv administered as single dose measured up to 24 hrs post dose by LC-MS/MS analysis. In kind it is ADME, organism-based, Canis lupus familiaris. Conditions: in vivo, read-out: Vdss.
The nature of series [17]: Half life in cynomolgus monkey at 0.5 mg/kg, iv administered as single dose measured up to 24 hrs post dose by LC-MS/MS analysis. The class given is ADME, organism-based, Macaca fascicularis. The settings on record: in vivo.
Series [18] in a line: Half life in Sprague-Dawley rat at 1 mg/kg, iv administered as single dose measured up to 24 hrs post dose by LC-MS/MS analysis. The class given is ADME, organism-based. The settings on record: in vivo.
Series [19] can be described thus: Tmax in Sprague-Dawley rat at 3 mg/kg, po administered as single dose measured up to 24 hrs post dose by LC-MS/MS analysis. In kind it is ADME, organism-based. Conditions: in vivo.
Series [20] in a line: Clearance in CD1 mouse at 1 mg/kg, iv administered as bolus dose or 1 mg/kg, po administered as single dose measured up to 24 hrs post dose by LC-MS/MS analysis. The class given is ADME, organism-based. Conditions: in vivo.
Series [21] can be described thus: Stability in human liver microsomes assessed as parent compound remaining at 1 to 3 uM incubated for 20 mins in presence NADPH measured up to 90 mins by LC/MS/MS analysis. Conditions: liver microsomes, read-out: Stability. In kind it is ADME, microsome. Put shortly:
as §1

T1 sequence (O14842 whole entry): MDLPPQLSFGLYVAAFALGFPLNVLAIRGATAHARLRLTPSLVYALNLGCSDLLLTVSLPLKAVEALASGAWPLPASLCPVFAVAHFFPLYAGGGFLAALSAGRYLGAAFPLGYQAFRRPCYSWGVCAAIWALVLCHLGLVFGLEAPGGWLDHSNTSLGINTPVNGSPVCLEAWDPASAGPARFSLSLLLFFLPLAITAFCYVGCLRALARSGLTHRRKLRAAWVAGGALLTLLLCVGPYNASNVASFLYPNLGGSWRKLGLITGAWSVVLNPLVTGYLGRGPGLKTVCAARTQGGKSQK

As a reminder, the EC50 is the concentration at which the effect is half-maximal. Regarding `COc1ccc(Cl)c(N2CCC(Oc3ccc(N4N=C(C(F)(F)F)[C@@H](C)[C@@H]4CC(=O)O)cc3)CC2)c1`, in [1], the EC50 turned out to be 100 nM.
As to `COc1ccc(F)c(N2CC[C@H](COc3ccc(N4C[C@H](C(F)(F)F)C[C@@H]4CC(=O)O)cc3)C2)c1`, in series [2], the outcome was Active.
As for `CCc1ccc(F)c(N2CCC(Oc3ccc(N4N=C(C(F)(F)F)[C@@H](C)[C@@H]4CC(=O)O)cc3)CC2)c1`, in [1], the half-maximal effective concentration (EC50) lay in the range of 450 to 720 nM.
Regarding `COc1ccc(F)c(N2CCC(Oc3ccc(N4C[C@H](C(F)(F)F)C[C@@H]4CC(=O)O)cc3)C2)c1` (some centres not stated), the EC50 in series [1] is 2830 to 5360 nM. The result in series [2] was Active.
In general, half-life refers to how long it takes for the measured level to halve. By bioavailability is commonly meant the share of a dose that reaches the circulation, judged against a reference dose that is usually intravenous. The Cmax is the peak of the concentration-time curve. What is called Tmax is the time from dosing to the highest level. As for `CCOc1ccc(F)c(N2CC[C@@H](Oc3ccc(N4N=C(C(F)(F)F)[C@@H](C)[C@@H]4CC(=O)O)cc3)[C@H](F)C2)c1`, the half-life in series [3] was 3.3 h; in [5] it was 0.617 h; in series [6] it was 1.58 h; in [15], 7.3 h; in series [17], 9.4 h; in series [18] it was 3.4 h. Moreover, the EC50 in series [1] was determined as 150 nM. The Vd in series [4] turned out to be 2.2 L/kg; in [10] it was 0.7 L/kg; in series [11], 0.8 L/kg; in series [16], 0.6 L/kg. In addition, the clearance in [7] amounted to 5 mL/min/kg; in [8], 2.6 mL/min/kg; in series [13], 4 mL/min/kg; in series [20] it was 1.6 mL/min/kg. In series [9], the bioavailability worked out at 89%. Also, the remaining at 20 min, up to 3 µM in series [12] was 79%; in [21] it was 93%. In series [14], this molecule had a Cmax of 3.2 µM. Besides, the Tmax in series [19] stood at 1.7 h.
As to `COc1cc(N2CC[C@@H](Oc3ccc(N4N=C(C(F)(F)F)[C@@H](C)[C@@H]4CC(=O)O)cc3)[C@H](F)C2)c(Cl)cn1`, the EC50 in series [1] came out at 180 nM.
With `COc1ccc(F)c(N2CCC(Oc3ccc(N4CCC[C@@H]4CC(=O)O)cc3)CC2)c1`, the EC50 in [1] was in the range of 1200 to 2600 nM. Besides, the outcome in series [2] was Active.
For the molecule `CCOc1cc(N2CC[C@@H](Oc3ccc(N4N=C(C(F)(F)F)[C@@H](C)[C@@H]4CC(=O)O)cc3)[C@H](C)C2)c(Cl)cn1`, the EC50 in series [1] is 190 to 250 nM.
Regarding `C[C@@H]1C(C(F)(F)F)=NN(c2ccc(OC3CCN(c4cccc(F)n4)CC3)cc2)[C@H]1CC(=O)O`, the EC50 in [1] was 390 to 860 nM.
`C[C@@H]1C(C(F)(F)F)=NN(c2ccc(OC3CCN(c4ccc(F)cc4)CC3)cc2)[C@H]1CC(=O)O`: the EC50 in [1] lay within 2550 to 2730 nM.
On the same count and under the same terms, as for `C[C@@H]1C(C(F)(F)F)=NN(c2ccc(OC3CCN(c4cc(Cl)ccc4Cl)CC3)cc2)[C@H]1CC(=O)O`, the figure is 250 nM.
